Experimental findings from ChEMBL document CHEMBL1124084, “Studies on scavengers of active oxygen species. 1. Synthesis and biological activity of 2-O-alkylascorbic acids” (J Med Chem, 1988) are described below.

The source made the active and inactive calls. The rule behind the calls is not given here.

In assay [1] the test system is Rattus norvegicus. The assay is described as follows: Effect of AOS scavenger on ventricular fibrillation (VF),arrhythmias induced by ischemia-reperfusion in anesthetized rat, duration at 10 mg/kg. Format: functional, Cardiac ventricle.
Assay [2] concerns Rattus norvegicus. Put plainly: Effect of AOS scavenger on ventricular fibrillation (VF), arrhythmias induced by ischemia-reperfusion in anesthetized rat, frequency, times at 10 mg/kg. Format: functional, Cardiac ventricle.
Assay [3] has as its system Rattus norvegicus. Put plainly: Effect of AOS scavenger on ventricular tachycardia (VT), arrhythmias induced by ischemia-reperfusion in anesthetized rat, frequency, times at 10 mg/kg. It is filed as functional, Cardiac ventricle.
Assay [4] is filed under the species Rattus norvegicus. Put plainly: Antilipid peroxidation was measured at 10e-5 M concentration. Format: functional. The procedure, abridged:
(§1)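 Rat brain lipid peroxidation: brains from male SD rats (12 weeks old), exsanguinated under pentobarbital anaesthesia, homogenized to 5% in phosphate buffer pH 7.4. Homogenate incubated with test drug at 37 °C for 1 h. Lipid peroxide quantified by the thiobarbituric acid method.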

The subject of assay [5] is Rattus norvegicus. The assay is described as follows: Effect of AOS scavenger on ventricular tachycardia (VT),arrhythmias induced by ischemia-reperfusion in anesthetized rat, incidence at 10 mg/kg.
Assay [6] has as its system Rattus norvegicus. The assay is described as follows: Effect of AOS scavenger on premeture ventricular complexes PVCs, arrhythmias induced by ischemia-reperfusion in anesthetized rat, duration at 10 mg/kg. It is filed as functional, Cardiac ventricle.
The subject of assay [7] is Rattus norvegicus. The assay is described as follows: Effect of AOS scavenger on ventricular tachycardia (VT),arrhythmias induced by ischemia-reperfusion in anesthetized rat, duration at 10 mg/kg. It is filed as functional, Cardiac ventricle.
Assay [8] is described as follows: Reducing activity determined by the use of stable radical alpha,alpha-di-phenyl-beta-picrylhydrazyl (DPPH). Details: concentration or dose not given beside the values. A general note: Loss of DPPH colour is used to gauge radical scavenging.
The subject of assay [9] is Rattus norvegicus. Put plainly: Effect of AOS scavenger on ventricular fibrillation (VF),arrhythmias induced by ischemia-reperfusion in anesthetized rat, incidence at 10 mg/kg; 3/6. It is filed as functional, Cardiac ventricle.
The subject of assay [10] is Rattus norvegicus. The assay is described as follows: Effect of AOS scavenger on ventricular fibrillation (VF),arrhythmias induced by ischemia-reperfusion in anesthetized rat, incidence at 10 mg/kg; 4/7. It is filed as functional, Cardiac ventricle.
The subject of assay [11] is Rattus norvegicus. Put plainly: Effect of AOS scavenger on ventricular fibrillation (VF),arrhythmias induced by ischemia-reperfusion in anesthetized rat, frequency at 10 mg/kg.
In assay [12] the test system is Rattus norvegicus. Put plainly: Effect of AOS scavenger on ventricular fibrillation (VF),arrhythmias induced by ischemia-reperfusion in anesthetized rat, duration at 10 mg/kg.
The test system of assay [13] is Rattus norvegicus. Put plainly: Effect of AOS scavenger on ventricular tachycardia (VT),arrhythmias induced by ischemia-reperfusion in anesthetized rat, frequency, times at 10 mg/kg. Format: functional, Cardiac ventricle.
For assay [14], the species on record is Rattus norvegicus. The assay is described as follows: Inhibition of lipid peroxidation was determined with rat brain tissue homogenates. It is filed as functional. A digest of the protocol: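 Brains excised from male SD rats (12 weeks), exsanguinated under pentobarbital anesthesia; 5% homogenate in phosphate buffer pH 7.4 incubated with test drug 1 h at 37 °C; lipid peroxide quantified by thiobarbituric acid method.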

For assay [15], the species on record is Rattus norvegicus. The assay is described as follows: Antilipid peroxidation was determined. Format: functional. A digest of the protocol: as §1
Assay [16] concerns Rattus norvegicus. The assay is described as follows: Effect of AOS scavenger on ventricular tachycardia (VT),arrhythmias induced by ischemia-reperfusion in anesthetized rat, incidence at 10 mg/kg; 6/7. It is filed as functional, Cardiac ventricle.
In assay [17] the test system is Rattus norvegicus. Put plainly: Effect of AOS scavenger on ventricular tachycardia (VT), arrhythmias induced by ischemia-reperfusion in anesthetized rat at requency, times 10 mg/kg. It is filed as functional, Cardiac ventricle.
The test system of assay [18] is Rattus norvegicus. Put plainly: Effect of AOS scavenger on ventricular fibrillation (VF),arrhythmias induced by ischemia-reperfusion in anesthetized rat, incidence at 10 mg/kg; 2/7. Format: functional, Cardiac ventricle.
The subject of assay [19] is Rattus norvegicus. Put plainly: Effect of AOS scavenger on premeture ventricular complexes PVCs, arrhythmias induced by ischemia-reperfusion in anesthetized rat, frequency per minute at 100 mg/kg.
The test system of assay [20] is Rattus norvegicus. The assay is described as follows: Effect of AOS scavenger on ventricular tachycardia (VT), arrhythmias induced by ischemia-reperfusion in anesthetized rat, frequency, times at 100 mg/kg. It is filed as functional, Cardiac ventricle.
Assay [21] deals with Rattus norvegicus. Put plainly: Effect of AOS scavenger on ventricular fibrillation (VF), arrhythmias induced by ischemia-reperfusion in anesthetized rat, incidence at 100 mg/kg; 4/10. Format: functional, Cardiac ventricle.
For assay [22], the system named is Rattus norvegicus. Put plainly: Effect of AOS scavenger on ventricular tachycardia (VT), arrhythmias induced by ischemia-reperfusion in anesthetized rat, incidence at 100 mg/kg; 7/10. Format: functional, Cardiac ventricle.
Assay [23] deals with Rattus norvegicus. The assay is described as follows: Effect of AOS scavenger on ventricular fibrillation (VF), arrhythmias induced by ischemia-reperfusion in anesthetized rat, frequency, times at 100 mg/kg. Format: functional, Cardiac ventricle.
The test system of assay [24] is Rattus norvegicus. Put plainly: Effect of AOS scavenger on ventricular tachycardia (VT), arrhythmias induced by ischemia-reperfusion in anesthetized rat, duration at 100 mg/kg. It is filed as functional, Cardiac ventricle.
Assay [25] has as its system Rattus norvegicus. Put plainly: Effect of AOS scavenger on ventricular fibrillation (VF), arrhythmias induced by ischemia-reperfusion in anesthetized rat, duration at 100 mg/kg. Format: functional, Cardiac ventricle.
The test system of assay [26] is Rattus norvegicus. Put plainly: Effect of AOS scavenger on ventricular tachycardia (VT),arrhythmias induced by ischemia-reperfusion in anesthetized rat, incidence at 10 mg/kg; 8/8. It is filed as functional, Cardiac ventricle.
For assay [27], the species on record is Rattus norvegicus. Put plainly: Antilipid peroxidation was determined; No effect. Format: functional. The procedure, abridged: as §1
The subject of assay [28] is Rattus norvegicus. Put plainly: Effect of AOS scavenger on ventricular fibrillation (VF),arrhythmias induced by ischemia-reperfusion in anesthetized rat; incidence at 10 mg/kg 7/8. Format: functional, Cardiac ventricle.
Assay [29] deals with Rattus norvegicus. The assay is described as follows: Effect of AOS scavenger on ventricular tachycardia (VT),arrhythmias induced by ischemia-reperfusion in anesthetized rat duration at 10 mg/kg. It is filed as functional, Cardiac ventricle.
Assay [30] has as its system Rattus norvegicus. The assay is described as follows: Effect of AOS scavenger on ventricular tachycardia (VT), arrhythmias induced by ischemia-reperfusion in anesthetized rat, frequency, times at 3 mg/kg. Format: functional, Cardiac ventricle.
Assay [31] relates to Rattus norvegicus. The assay is described as follows: Effect of AOS scavenger on ventricular fibrillation (VF), arrhythmias induced by ischemia-reperfusion in anesthetized rat, incidence at 3 mg/kg; 8/10. It is filed as functional, Cardiac ventricle.
Assay [32] concerns Rattus norvegicus. Put plainly: Effect of AOS scavenger on ventricular tachycardia (VT), arrhythmias induced by ischemia-reperfusion in anesthetized rat, duration at 3 mg/kg. Format: functional, Cardiac ventricle.
Assay [33] has as its system Rattus norvegicus. The assay is described as follows: Effect of AOS scavenger on ventricular fibrillation (VF), arrhythmias induced by ischemia-reperfusion in anesthetized rat, duration at 3 mg/kg. It is filed as functional, Cardiac ventricle.
Assay [34] has as its system Rattus norvegicus. Put plainly: Effect of AOS scavenger on premeture ventricular complexes PVCs, arrhythmias induced by ischemia-reperfusion in anesthetized rat, duration at 3 mg/kg. Format: functional, Cardiac ventricle.
Assay [35] concerns Rattus norvegicus. The assay is described as follows: Effect of AOS scavenger on ventricular fibrillation (VF), arrhythmias induced by ischemia-reperfusion in anesthetized rat, frequency, times at 3 mg/kg. It is filed as functional, Cardiac ventricle.
For assay [36], the system named is Rattus norvegicus. The assay is described as follows: Effect of AOS scavenger on ventricular tachycardia (VT), arrhythmias induced by ischemia-reperfusion in anesthetized rat, incidence at 3 mg/kg; 8/10. It is filed as functional, Cardiac ventricle.

On to `CCCCCCCCCCCCCCCCCCOC1=C(O)C(=O)OC1C(O)CO` (stereo not drawn), for which the Duration in the assay with Rattus norvegicus [1] is listed as below 1.9 s; with Rattus norvegicus [7], below 4 s. Moreover, the Frequency in the assay with Rattus norvegicus [2] is below 0.8; with Rattus norvegicus [3] it was 2.3. Moreover, in the assay filed under Rattus norvegicus [4], the Antilipid peroxidation came out at 34.5%. For the same molecule, the figures for the Incidence with Rattus norvegicus [5] and in the assay with Rattus norvegicus [9] were 4 N and 3 N, respectively. The PVCs with Rattus norvegicus [6] is 3.9. Further, the Reducing activity in [8] turned out to be 94.5%.
By IC50 is commonly meant the midpoint of a concentration-inhibition curve. For `CCCCCCCCCCCCCCCOC1=C(O)OC(C(O)CO)C1=O` (stereo not drawn), the Incidence in the assay with Rattus norvegicus [10] turned out to be 4 N; in the assay with Rattus norvegicus [16], 6 N. For the same molecule, the Frequency with Rattus norvegicus [11] is below 0.9; with Rattus norvegicus [13] it was 5. Besides, the Duration with Rattus norvegicus [12] is below 3 s; in the assay on Rattus norvegicus [7] it was 11.9 s. The molecule also displayed an Activity with Rattus norvegicus [6] below 4.3 min. Moreover, inhibition in the assay filed under Rattus norvegicus [14] was half-maximal at 5.6 µM (IC50). For the same molecule, in assay [8], the Reducing activity is 95.4%. The molecule further had an Antilipid peroxidation in the assay filed under Rattus norvegicus [15] of 67.4%.
Regarding `CCCCCCCCCCCCCCOC1=C(O)OC(C(O)CO)C1=O` (stereo not drawn), the Duration in the assay with Rattus norvegicus [1] was determined as 10.1 s; in the assay with Rattus norvegicus [7], 12.9 s. The Frequency was below 0.6 with Rattus norvegicus [2] and below 2.6 with Rattus norvegicus [17]. The same molecule registered an Incidence with Rattus norvegicus [18] of 2 N. The Activity in the assay on Rattus norvegicus [6] is below 3.5 min. In addition, 7.4 µM corresponded to half-maximal inhibition in the assay listed under Rattus norvegicus [14] (IC50). This molecule also yielded a Reducing activity in assay [8] of 95.4%. The Antilipid peroxidation in the assay listed under Rattus norvegicus [15] turned out to be 54.8%.
In the assay on Rattus norvegicus [19], `OC[C@@H](O)[C@@H](O)[C@H](O)[C@H](O)CO` [MANNITOL] displayed an Activity of 4.8 min⁻¹. The Frequency is on record as 2.7 in the assay on Rattus norvegicus [20] and 0.8 with Rattus norvegicus [23]. Also, the Incidence with Rattus norvegicus [21] is reported as 4 N; with Rattus norvegicus [22], 7 N. Also, the Duration came out at 7.7 s in the assay with Rattus norvegicus [24] and 1.3 s in the assay with Rattus norvegicus [25].
Turning to `O=C1C(OCc2ccccc2)=C(O)OC1C(O)CO` (stereo not drawn), the Duration in the assay with Rattus norvegicus [1] is listed as 79.9 s; with Rattus norvegicus [29], below 4.9 s. The Frequency was 2.5 in the assay with Rattus norvegicus [2] and 3.9 in the assay with Rattus norvegicus [3]. The Incidence in the assay with Rattus norvegicus [26] stood at 8 N; in the assay on Rattus norvegicus [28], 7 N. The Antilipid peroxidation result in the assay listed under Rattus norvegicus [27] was “inactive”. Besides, the PVCs with Rattus norvegicus [6] is 26.9 PVCs/min. For the same molecule, the Reducing activity in assay [8] was found to be 93%.
As for `Cc1c(C)c2c(c(C)c1O)CC[C@@](C)(CCC[C@H](C)CCC[C@H](C)CCCC(C)C)O2` [ALPHA-TOCOPHEROL], the Frequency with Rattus norvegicus [30] is recorded as 3.1; with Rattus norvegicus [35], 2.1. Moreover, the Incidence with Rattus norvegicus [31] and in the assay on Rattus norvegicus [36] was 8 N in each case. For the same molecule, the Duration in the assay on Rattus norvegicus [32] came out at 7.4 s; in the assay with Rattus norvegicus [33] it was 111.1 s. The same molecule gave an Activity in the assay with Rattus norvegicus [34] of 23.3 min. In addition, in [8], the Reducing activity came out at 72%. The same molecule registered an Antilipid peroxidation in the assay listed under Rattus norvegicus [15] of 52%.
